Series [1] addresses T1, Integrin alpha-5/beta-1 (Homo sapiens, UniProt P05556+P08648). The series is described as follows: Antagonist activity at alpha5beta1 in human K562 cells assessed as reduction in cell adhesion to fibronectin pre-incubated for 30 mins before fibronectin and further incubated for 1 hr by nitrophenyl-N-acetyl-beta-D-glucosaminide substrate based chromogenic assay. The method in brief: (§1)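 Compound or methanol vehicle pre-incubated with cells for 30 min at room temperature. Cells then plated on wells coated overnight at 4 °C with fibronectin 10 µg/mL (SK-MEL-24, K562, HT-29) or fibrinogen 10 µg/mL (MCF7, HEL). Seeding was 50,000 cells/well, or 100000 for HEL. Adhesion ran 1 h at room temperature. Wells washed with 1% BSA/PBS. Adherent cells read by hexosaminidase substrate, absorbance 405 nm. Quadruplicate, at least three repeats.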

Series [2] has as its target T2, Integrin alpha-V/beta-5 (Homo sapiens, UniProt P06756+P18084). Put plainly: Antagonist activity at alphaVbeta5 in human MCF7 cells assessed as reduction in cell adhesion to fibrinogen pre-incubated for 30 mins before fibrinogen and further incubated for 1 hr by nitrophenyl-N-acetyl-beta-D-glucosaminide substrate based chromogenic assay. Put shortly:
(§2)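 Compound or methanol vehicle pre-incubated with cells for 30 min at room temperature. Cells then plated on wells coated overnight at 4 °C with fibronectin 10 µg/mL (SK-MEL-24, K562, HT-29) or fibrinogen 10 µg/mL (MCF7, HEL). Seeding was 50,000 cells/well, or 100000 for HEL. Adhesion ran 1 h at room temperature. Wells washed with 1% BSA/PBS. Quadruplicate, at least three repeats.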

For series [3], the system named is SK-MEL-24. The series is described as follows: Toxicity in human SK-MEL-24 cells assessed as induction of cell necrosis and/or apoptosis incubated for 3 hrs by annexin V-PE and 7-AAD staining based by flow cytometry. The note with it: sk-mel-24, 3 h. The method in brief: (§3)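 After 3 h incubation, cells resuspended in complete medium and stained with annexin V-PE/7-AAD reagent for 20 min at room temperature in the dark. Flow cytometry sorted cells into viable, early apoptotic and late apoptotic/necrotic populations.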

The target in series [4] is T3, Integrin alpha-L/beta-2 (LFA-1) (Homo sapiens, UniProt P05107+P20701). The series is described as follows: Antagonist activity at alphaLbeta2 in human Jurkat E6.1 cells assessed as reduction in cell adhesion to ICAM1 pre-incubated for 30 mins before ICAM1 and further incubated for 30 mins by […]. In kind it is cell-based. The method in brief:
(§4)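 Jurkat E6.1 cells labelled with CellTracker green CMFDA (12.5 µM, 30 min, 37 °C), washed, then pre-incubated 30 min at 37 °C with compound or methanol. Plated at 500,000/well on VCAM-1 (α4β1) or ICAM-1 (αLβ2) coated wells (5 µg/mL) for 30 min at 37 °C. Cells lysed in 0.5% Triton X-100; fluorescence read Ex485/Em535. Quadruplicate, at least three repeats.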

In series [5] the target is T4, Integrin alpha-4/beta-1 (Homo sapiens, UniProt P05556+P13612). Put plainly: Agonist activity at alpha4beta1 in human Jurkat E6.1 cells assessed as increase in cell adhesion to VCAM1 pre-incubated for 30 mins before VCAM1 and further incubated for 30 mins by […]. The series is classed as cell-based. Put shortly: as §4
Series [6] has as its target T5, Integrin alpha-V/beta-3 (Homo sapiens, UniProt P05106+P06756). Put plainly: Antagonist activity at alphaVbeta3 in human SK-MEL-24 cells assessed as reduction in cell adhesion to fibronectin pre-incubated for 30 mins before fibronectin and further incubated for 1 hr by nitrophenyl-N-acetyl-beta-D-glucosaminide substrate based chromogenic assay. Put shortly: as §2

Series [7] deals with T6, Integrin alpha-V/beta-6 (Homo sapiens, UniProt P06756+P18564). Put plainly: Agonist activity at alphaVbeta6 in human HT-29 cells assessed as increase in cell adhesion to fibronectin pre-incubated for 30 mins before fibronectin and further incubated for 1 hr by nitrophenyl-N-acetyl-beta-D-glucosaminide substrate based chromogenic assay. Put shortly: as §1
Series [8] concerns HT-29. The series is described as follows: Toxicity in human HT-29 cells assessed as induction of cell necrosis and/or apoptosis incubated for 3 hrs by annexin V-PE and 7-AAD staining based by flow cytometry. The note with it: ht-29, 3 h. Put shortly:
as §3
Background: In flow cytometry, cells or beads pass a laser one at a time.

The target of series [9] is T5, Integrin alpha-V/beta-3. Put plainly: Agonist activity at alphaVbeta3 in human SK-MEL-24 cells assessed as increase in cell adhesion to fibronectin pre-incubated for 30 mins before fibronectin and further incubated for 1 hr by nitrophenyl-N-acetyl-beta-D-glucosaminide substrate based chromogenic assay. Put shortly: as §1
For series [10], the target named is T4, Integrin alpha-4/beta-1. The series is described as follows: Antagonist activity at alpha4beta1 in human Jurkat E6.1 cells assessed as reduction in cell adhesion to VCAM1 pre-incubated for 30 mins before VCAM1 and further incubated for 30 mins by […]. In kind it is cell-based.
For series [11], the target named is T2, Integrin alpha-V/beta-5. The series is described as follows: Agonist activity at alphaVbeta5 in human MCF7 cells assessed as increase in cell adhesion to fibrinogen pre-incubated for 30 mins before fibrinogen and further incubated for 1 hr by nitrophenyl-N-acetyl-beta-D-glucosaminide substrate based chromogenic assay. The method in brief: as §1
For series [12], the target named is T6, Integrin alpha-V/beta-6. Put plainly: Antagonist activity at alphaVbeta6 in human HT-29 cells assessed as reduction in cell adhesion to fibronectin pre-incubated for 30 mins before fibronectin and further incubated for 1 hr by nitrophenyl-N-acetyl-beta-D-glucosaminide substrate based chromogenic assay. The method in brief: as §2
For series [13], the target named is T7, Integrin alpha-IIb/beta-3 (Homo sapiens, UniProt P05106+P08514). The series is described as follows: Agonist activity at alpha2bbeta3 in human HEL cells assessed as increase in cell adhesion to fibrinogen pre-incubated for 30 mins before fibrinogen and further incubated for 1 hr by nitrophenyl-N-acetyl-beta-D-glucosaminide substrate based chromogenic assay. The method in brief:
as §2

Series [14] deals with T3, Integrin alpha-L/beta-2 (LFA-1). Put plainly: Agonist activity at alphaLbeta2 in human Jurkat E6.1 cells assessed as increase in cell adhesion to ICAM1 pre-incubated for 30 mins before ICAM1 and further incubated for 30 mins by […]. In kind it is cell-based. The method in brief: as §4
In series [15] the test system is K562. The series is described as follows: Toxicity in human K562 cells assessed as induction of cell necrosis and/or apoptosis incubated for 3 hrs by annexin V-PE and 7-AAD staining based by flow cytometry. The note with it: k562, 3 h. The method in brief:
as §3

Series [16] deals with T7, Integrin alpha-IIb/beta-3. The series is described as follows: Antagonist activity at alpha2bbeta3 in human HEL cells assessed as reduction in cell adhesion to fibrinogen pre-incubated for 30 mins before fibrinogen and further incubated for 1 hr by nitrophenyl-N-acetyl-beta-D-glucosaminide substrate based chromogenic assay. Put shortly: as §2
Series [17] deals with MCF7. The series is described as follows: Toxicity in human MCF7 cells assessed as induction of cell necrosis and/or apoptosis incubated for 3 hrs by annexin V-PE and 7-AAD staining based by flow cytometry. The following applies: mcf7, 3 h. The method in brief: as §3
For series [18], the system named is HEL. Put plainly: Toxicity in human HEL cells assessed as induction of cell necrosis and/or apoptosis incubated for 3 hrs by annexin V-PE and 7-AAD staining based by flow cytometry. Put shortly: as §3
The target in series [19] is T4, Integrin alpha-4/beta-1. The series is described as follows: Inhibition of fibronectin binding to […] isolated from human Jurkat E6.1 cells incubated for 1 hr by scintillation-proximity assay based competitive solid-phase binding assay. In kind it is tissue-based.
In series [20] the target is T2, Integrin alpha-V/beta-5. Put plainly: Inhibition of fibrinogen binding to alphaVbeta5 isolated form human mCf7 cells incubated for 1 hr by […] competitive solid-phase binding assay.
Series [21] has as its target T1, Integrin alpha-5/beta-1. Put plainly: Agonist activity at alpha5beta1 in human K562 cells assessed as increase in cell adhesion to fibronectin pre-incubated for 30 mins before fibronectin and further incubated for 1 hr by nitrophenyl-N-acetyl-beta-D-glucosaminide substrate based chromogenic assay. The method in brief:
as §1

Series [22] has as its target T6, Integrin alpha-V/beta-6. The series is described as follows: Inhibition of fibronectin binding to alphaVbeta6 isolated form human HT-29 cells incubated for 1 hr by […] competitive solid-phase binding assay. The series is classed as tissue-based.
Series [23] addresses T5, Integrin alpha-V/beta-3. The series is described as follows: Inhibition of fibronectin binding to human recombinant alphaVbeta3 expressed in HEK293 cells incubated for 1 hr by […] competitive solid-phase binding assay. The series is classed as cell-based.
Series [24] has as its target T1, Integrin alpha-5/beta-1. The series is described as follows: Inhibition of fibronectin binding to alpha5beta1 isolated from human K562 cells incubated for 1 hr by […] competitive solid-phase binding assay. In kind it is tissue-based. Put shortly: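 Plates coated overnight at 4 °C in carbonate buffer pH 9.6 with fibronectin 0.5 µg/mL (αvβ3, αvβ6, α5β1), fibrinogen 10 µg/mL (αIIbβ3, αvβ5) or ICAM-1 (αLβ2). Blocked 1 h in buffer containing Ca/Mg/Mn 1 mM each and 1% BSA. Purified integrin (3–10 µg/mL) incubated with compound (10⁻⁴–10⁻¹⁰ M) 1 h at room temperature. Bound integrin detected with primary antibody then AlexaFluor488 secondary, Ex485/Em535. Duplicate, at least three repeats.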

Series [25] has as its target T7, Integrin alpha-IIb/beta-3. The series is described as follows: Inhibition of fibrinogen binding to alpha2bbeta3 isolated from human HEL cells incubated for 1 hr by […] competitive solid-phase binding assay.

These results are taken from ChEMBL document CHEMBL4680084, “New β-Lactam Derivatives Modulate Cell Adhesion and Signaling Mediated by RGD-Binding and Leukocyte Integrins” (J Med Chem, 2016).

As for `Nc1ccc(CNC(=O)N2C(=O)CC2CC(=O)NCCC(=O)O)cc1.O=C(O)C(F)(F)F` (stereo not given), the IC50 in series [1] was 1050 nM; in series [2], greater than 5000 nM; in [4], greater than 5000 nM; in [6] it was greater than 5000 nM; in series [10], greater than 5000 nM; in series [12], greater than 5000 nM. For the same molecule, in [16], the IC50 was greater than 5000 nM. In addition, the Activity entry in [3], in [8], in [15], in series [17] and in series [18] was “Non-Toxic” in each case. Also, the EC50 in series [5], in [7], in series [9], in series [11], in series [13] and in series [14] was greater than 5000 nM each time.

For `O=C(O)CC1CC(=O)N1` (stereo not given), the IC50 is greater than 1000 nM in series [19]; 1630 nM in [4]; 2.4 nM in series [20]; 40.9 nM in series [6]; greater than 1000 nM in [22]; 1.9 nM in [23]. Besides, the IC50 in series [10] is greater than 5000 nM; in series [12] it was greater than 5000 nM; in series [24], greater than 1000 nM; in [25] it was 265 nM. Besides, the Activity entry in series [3], in [8], in series [15], in series [17] and in series [18] was “Non-Toxic” throughout. Further, the EC50 in series [5] was greater than 5000 nM; in series [21] it was 1030 nM; in series [7] it was greater than 5000 nM; in [11], 376 nM; in [13], 311 nM.

For the molecule `CCCCS(=O)(=O)N[C@@H](Cc1ccc(OCCCCC2CCNCC2)cc1)C(=O)O` [TIROFIBAN], the Activity result in series [3], in series [8], in [15], in [17] and in series [18] was “Non-Toxic” throughout.

Take H-GRGDTP-OH: the IC50 is 0.62 nM in [1]; 34.2 nM in series [2]; 926 nM in series [6]; greater than 5000 nM in series [12]; greater than 5000 nM in series [16]. Besides, the Activity result in [3], in [8], in series [15], in series [17] and in [18] was “Non-Toxic” throughout. The half-maximal effective concentration (EC50) in [7] and in series [13] was greater than 5000 nM throughout.

For `CC(C)[C@@H]1NC(=O)[C@@H](Cc2ccccc2)NC(=O)[C@H](CC(=O)O)NC(=O)CNC(=O)[C@H](CCCN=C(N)N)NC1=O` [CYCLORGDFV], the Activity result in series [3], in [8], in series [15], in series [17] and in series [18] was “Non-Toxic” each time.

For orientation: IC50 means the concentration at which inhibition is half-maximal. The EC50 is the concentration that produces a half-maximal response.
